Results from article PMC9499614 (ACS chemical biology, 2022).
Read-outs that look alike come from different tables or passages of the source. Values belong to the compound of their own block, whether it stands above or below them.

Columns and labels:
Sirt7 [1] = target: T1, Sirt7 (Homo sapiens, UniProt Q9NRC8); assay type: biochemical; settings: saturating H3K18-Deca peptide, variable NAD^+
T1 sequence (Q9NRC8 1-400): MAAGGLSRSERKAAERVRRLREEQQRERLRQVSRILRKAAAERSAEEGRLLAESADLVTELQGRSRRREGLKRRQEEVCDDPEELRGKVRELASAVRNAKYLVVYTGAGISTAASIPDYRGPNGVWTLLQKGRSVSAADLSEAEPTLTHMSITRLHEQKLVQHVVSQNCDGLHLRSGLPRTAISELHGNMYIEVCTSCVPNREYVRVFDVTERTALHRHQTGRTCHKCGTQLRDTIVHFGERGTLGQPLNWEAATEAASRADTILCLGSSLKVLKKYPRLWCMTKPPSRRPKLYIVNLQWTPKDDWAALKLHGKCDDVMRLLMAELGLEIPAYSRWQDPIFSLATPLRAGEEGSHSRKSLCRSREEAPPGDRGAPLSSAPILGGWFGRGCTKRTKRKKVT
How it was run: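 NAD⁺ serially diluted (10-10000 µM) in 50 mM Tris pH 8.0. Mixed 1:1 with 500 µM (pre-mix) H3K18Ac-DNB or H3K18Deca-DNB peptide in 50 mM Tris pH 8.0, 20% DMSO, 1 mM DTT. Pre-incubated 10 min at 37°C. Started with Sirt7 complex carrying 2 µM nicotinamidase, run 30-60 min, quenched with 6% TFA. HPLC monitored at 400 nm; Michaelis-Menten fit.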

apoSirt7 = target: T2, apoSirt7 (Homo sapiens, UniProt Q9NRC8); assay: Michaelis-Menten kinetics with variable H3K18 acylated peptide, apoSirt7; assay type: biochemical; settings: uncomplexed Sirt7, H3K18Ac
T2 sequence (Q9NRC8 1-400): T1 sequence (Q9NRC8 1-400)
How it was run: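 Acylated H3K18 peptide serially diluted in 50 mM Tris pH 8.0 with 20% DMSO. 20 µL of Sirt7 solution was mixed with 20 µL of peptide at 37°C. Reactions were started with 10 µL of 10 mM NAD⁺ stock, run 5-60 min at 37°C and quenched with 6% TFA. Products were resolved by C18 HPLC. Product concentration = deacetylated/acetylated peak ratio × total substrate. Three independent experiments; Michaelis-Menten fit.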

[2] = system: acidic patch regions of nucleosomes; assay: LANA-FAM nucleosome binding and competition with Sirt7; design: species or system human; settings: LANA-FAM pre-bound to nucleosomes, fluorescence anisotropy
Sirt7 [3] = target: T1, Sirt7; settings: cited from earlier work; for activity of recombinant apoSirt7 (in words): in vitro
[4] = target: Sirt7-CLB (Sirt7 with the NanoLuc large bit fused to its C-terminus) (UniProt Q9NRC8); assay: split reporter
Sirt7-CLB = assay: NanoBit; assay type: binding; settings: H3K18-acetylated nucleosomes with ADPr
How it was run: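 Sirt7 was fused C-terminally to the NanoLuc large-bit fragment and purified natively. […] Buffer: 50 mM Tris pH 8.0, 250 µg/ml BSA. Incubated 20 min at RT. NanoGlow substrate added (50x final dilution), equilibrated 5 min at 37°C, luminescence read every 30 s for 15 min.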

Compound: Sirt7: 400 amino acid protein within the Class III deacetylase family; recombinant, E. coli
Km (Sirt7 [1]; read-out: KM^NAD, 50 mM Tris pH 8.0, 37°C, 30-60 min, HPLC): 680 ± 80 µM
kcat/KM (Sirt7 [1]): 32±4.1 M^−1x s^−1
kcat (Sirt7 [1]; 50 mM Tris pH 8.0, 37°C, 30-60 min, HPLC): 0.022 ± 0.001 s⁻¹
H3K18 deacetylation activity (in words) (apoSirt7): very low, but readily measurable H3K18 deacetylation activity
displacement of LANA-FAM from nucleosomes (in words) [2]: Competitive displacement of LANA-FAM peptide from the pre-formed LANA-nucleosomal complex
activity of recombinant apoSirt7 (in words) (Sirt7 [3]; no reference number at the word, ref [19],[28] in sentence): completely inactive
activity of recombinant apoSirt7 (in words) (Sirt7 [3]; ref [19]): completely inactive
activity of apoSirt7 (in words) (Sirt7 [3]; ref [19],[40]): inactive

Kd [4]: 3.75 nM
Compound: H3K18-acetylated small bit nucleosomes (SMB-AcNucs) (from UniProt P0C0S8 1-130; P68431 1-136; P62805 1-103) (complex)

reduction in Kd value on ADPr addition (Sirt7-CLB): 2.5 fold
Compound: Nc1ncnc2c1ncn2[C@@H]1O[C@H](COP(=O)(O)OP(=O)(O)OC[C@H]2OC(O)[C@H](O)[C@@H]2O)[C@@H](O)[C@H]1O (stereo partly shown) [ADPr, ADP-ribose]
